Experimental data published in ChEMBL document CHEMBL3286149, “Synthesis of rigidified eIF4E/eIF4G inhibitor-1 (4EGI-1) mimetic and their in vitro characterization as inhibitors of protein-protein interaction” (J Med Chem, 2014).

Columns and labels:
[1] = Antiproliferative activity against human CRL2351 cells assessed as inhibition of cell proliferation after 5 days by sulforhodamine B assay; type: functional, cell-based; conditions: 120 h
Method in brief: (§1)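 Adherent cells (CRL-2351 breast, CRL-2813 melanoma) in 96-well plates kept 5 days with compound at 0.54–20 μM. Fixed in cold 10% TCA at 4 °C overnight, stained 1 h at RT with 0.057% SRB in 1% acetic acid, unbound dye removed with 1% acetic acid, bound dye dissolved in 10 mM Tris pH 10, absorbance read at 510 nm. IC50 reported.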

[2] = Antiproliferative activity against human CRL2813 cells assessed as inhibition of cell proliferation after 5 days by sulforhodamine B assay; type: functional, cell-based; conditions: CRL2813, 120 h; method in brief: as §1
[3] = biological target: Eukaryotic translation initiation factor 4E (Homo sapiens, UniProt P06730); experiment: Displacement of N-alpha-fluorescein tagged eIF4G-derived peptide from GST-DN26-eIF4E (unknown origin) by fluorescence polarization assay
Sequence of Eukaryotic translation initiation factor 4E (P06730 whole entry): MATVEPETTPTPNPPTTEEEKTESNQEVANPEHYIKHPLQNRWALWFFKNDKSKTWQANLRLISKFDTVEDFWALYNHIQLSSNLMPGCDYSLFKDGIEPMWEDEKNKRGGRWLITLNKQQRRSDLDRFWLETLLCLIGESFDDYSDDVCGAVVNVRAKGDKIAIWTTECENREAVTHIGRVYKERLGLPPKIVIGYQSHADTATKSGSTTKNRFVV

[4] = Retention time of the compound by RP-HPLC analysis; type: physicochemical
Method in brief: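 C18 Xbridge column (4.6 mm × 100 mm), 1 mL/min, detection at 254 nm. Mobile phase A 0.1% v/v FA in water, B 0.1% v/v TFA in acetonitrile. Linear gradient usually 0–100% B over 26 min; some runs 50–100% B over 20 min or 30–100% B over 26 min.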

| SMILES | IC50 [3] [µM] | Retention_time [4] [min] | IC50 [1] [µM] | IC50 [2] [µM] |
| --- | --- | --- | --- | --- |
| O=C(O)/C(Cc1ccccc1[N+](=O)[O-])=N\Nc1nc(-c2ccc(Cl)c(Cl)c2)cs1 | – | – | 11.6 | 15.3 |
| O=C(O)/C(Cc1ccccc1[N+](=O)[O-])=N\Nc1nc2c(s1)CCc1cc(Cl)c(Cl)cc1-2 | 34 | 10.79 | > 20 | 12 |
| O=C(O)/C(Cc1ccccc1[N+](=O)[O-])=N\Nc1nc2c(s1)CCc1c-2ccc(Cl)c1Cl | – | 11.39 | 11.2 | 10.6 |
| O=C(O)/C(Cc1ccccc1[N+](=O)[O-])=N/Nc1nc2c(s1)COc1c-2ccc(Cl)c1Cl | – | 11.6 | 16.6 | 5.8 |
| O=C(O)/C(Cc1ccccc1[N+](=O)[O-])=N\Nc1nc2c(s1)COc1c-2ccc(Cl)c1Cl | – | 13.6 | > 20 | 12.3 |
| O=C(O)/C(Cc1ccccc1[N+](=O)[O-])=N\Nc1nc2c(s1)COc1cc(Cl)c(Cl)cc1-2 | – | 14.74 | 15.4 | 8.7 |
| O=C(O)/C(Cc1ccccc1[N+](=O)[O-])=N\Nc1nc2c(s1)C[S+]([O-])c1cc(Cl)c(Cl)cc1-2 (stereo not drawn) | – | 10.38 | 10.3 | 4.1 |
| O=C(O)/C(Cc1ccccc1[N+](=O)[O-])=N/Nc1nc2c(s1)C[S+]([O-])c1c-2ccc(Cl)c1Cl (stereo not drawn) | – | 8.74 | > 20 | 11.2 |
| O=C(O)/C(Cc1ccccc1[N+](=O)[O-])=N\Nc1nc2c(s1)C[S+]([O-])c1c-2ccc(Cl)c1Cl (stereo not drawn) | – | 10.12 | 19.8 | 11.4 |
| O=C(O)/C(Cc1ccccc1[N+](=O)[O-])=N/Nc1nc2c(s1)CS(=O)(=O)c1c-2ccc(Cl)c1Cl | – | 12.41 | – | – |
| O=C(O)/C(Cc1ccccc1[N+](=O)[O-])=N\Nc1nc2c(s1)CS(=O)(=O)c1c-2ccc(Cl)c1Cl | – | 13.63 | – | – |
| O=C(O)/C(Cc1ccccc1[N+](=O)[O-])=N/Nc1nc2c(s1)CS(=O)(=O)c1cc(Cl)c(Cl)cc1-2 | – | 11.48 | – | – |
| O=C(O)/C(Cc1ccccc1[N+](=O)[O-])=N\Nc1nc2c(s1)CS(=O)(=O)c1cc(Cl)c(Cl)cc1-2 | – | 12.41 | – | – |
| COc1cc2c(cc1OC)-c1nc(N/N=C(\Cc3ccccc3[N+](=O)[O-])C(=O)O)sc1CC2 | – | 10 | > 20 | 12.1 |
| COc1cc2c(cc1OC)-c1nc(N/N=C(/Cc3ccccc3[N+](=O)[O-])C(=O)O)sc1CC2 | – | 11.22 | > 20 | > 20 |
| COc1ccc2c(c1OC)OCc1sc(N/N=C(\Cc3ccccc3[N+](=O)[O-])C(=O)O)nc1-2 | – | 8.78 | – | > 20 |
| COc1ccc2c(c1OC)OCc1sc(N/N=C(/Cc3ccccc3[N+](=O)[O-])C(=O)O)nc1-2 | – | 10.38 | – | – |
| COc1cc2c(cc1OC)-c1nc(N/N=C(/Cc3ccccc3[N+](=O)[O-])C(=O)O)sc1CO2 | – | 10.9 | – | – |

Now from value to compound, other results behind:

| IC50 [3] [µM] | Retention_time [4] [min] | SMILES | IC50 [1] [µM] | IC50 [2] [µM] |
| --- | --- | --- | --- | --- |
| 21.5 | 8.37 | O=C(O)/C(Cc1ccccc1[N+](=O)[O-])=N/Nc1nc2c(s1)CCc1cc(Cl)c(Cl)cc1-2 | 4.1 | 3.8 |
| – | 8.69 | O=C(O)/C(Cc1ccccc1[N+](=O)[O-])=N/Nc1nc2c(s1)CCc1c-2ccc(Cl)c1Cl | 4.4 | 3.6 |
| – | 12.77 | O=C(O)/C(Cc1ccccc1[N+](=O)[O-])=N/Nc1nc2c(s1)COc1cc(Cl)c(Cl)cc1-2 | 5.2 | 3.1 |
| – | 10.33 | O=C(O)/C(Cc1ccccc1[N+](=O)[O-])=N/Nc1nc2c(s1)CSc1cc(Cl)c(Cl)cc1-2 | 17.6 | 5.1 |
| – | 13.33 | O=C(O)/C(Cc1ccccc1[N+](=O)[O-])=N\Nc1nc2c(s1)CSc1cc(Cl)c(Cl)cc1-2 | 17.7 | 10.5 |
| – | 15.66 | O=C(O)/C(Cc1ccccc1[N+](=O)[O-])=N/Nc1nc2c(s1)CSc1c-2ccc(Cl)c1Cl | 9.1 | 4.5 |
| – | 18.23 | O=C(O)/C(Cc1ccccc1[N+](=O)[O-])=N\Nc1nc2c(s1)CSc1c-2ccc(Cl)c1Cl | 16.7 | 7 |
| – | 9.82 | O=C(O)/C(Cc1ccccc1[N+](=O)[O-])=N/Nc1nc2c(s1)C[S+]([O-])c1cc(Cl)c(Cl)cc1-2 (stereo not drawn) | > 20 | 7.5 |
| – | 9.07 | COc1cc2c(cc1OC)-c1nc(N/N=C(\Cc3ccccc3[N+](=O)[O-])C(=O)O)sc1CO2 | – | > 20 |
